ChEMBL document CHEMBL2086252, “Syntheses and evaluation of anticonvulsant activity of novel branched alkyl carbamates” (J Med Chem, 2012)
The source made the active and inactive calls. No cut-off for these calls is given here.

Tests used:
Mus musculus [1] = assay: Neurotoxicity in albino CF1 mouse assessed as minimal motor impairment at 30 mg/kg, ip after 4 hrs by rotarod test; assay type: toxicity, organism-based; parameters: dose 30 mg/kg, route intraperitoneal; settings: in vivo
How it was run: (§1)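 Mice dosed ip at 30, 100 or 300 mg/kg, then tested 0.5 h and 4 h after administration in the MES or scMet test. Protection was recorded as animals protected over animals tested. Neurotoxicity was recorded as motor impairment or sedation, as animals affected over animals tested.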

Mus musculus [2] = assay: Anticonvulsant activity in albino CF1 mouse assessed as protection against subcutaneous metrazol-induced seizures at 30 mg/kg, ip after 0.5 hrs; assay type: functional, organism-based; parameters: dose 30 mg/kg; how it was run: as §1
Mus musculus [3] = assay: Anticonvulsant activity in albino CF1 mouse assessed as protection against maximal electroshock-induced seizures at 30 mg/kg, ip after 4 hrs; assay type: functional, organism-based; parameters: dose 30 mg/kg; how it was run: as §1
Mus musculus [4] = assay: Anticonvulsant activity in albino CF1 mouse assessed as protection against subcutaneous metrazol-induced seizures at 100 mg/kg, ip after 4 hrs; assay type: functional, organism-based; parameters: dose 100 mg/kg; how it was run: as §1
Mus musculus [5] = assay: Anticonvulsant activity in albino CF1 mouse assessed as protection against subcutaneous metrazol-induced seizures at 300 mg/kg, ip after 0.5 hrs; assay type: functional, organism-based; parameters: dose 300 mg/kg; how it was run: as §1
Mus musculus [6] = assay: Neurotoxicity in albino CF1 mouse assessed as minimal motor impairment at 100 mg/kg, ip after 4 hrs by rotarod test; assay type: toxicity, organism-based; parameters: dose 100 mg/kg, route intraperitoneal; settings: in vivo; how it was run: as §1
Mus musculus [7] = assay: Anticonvulsant activity in albino CF1 mouse assessed as protection against subcutaneous metrazol-induced seizures at 30 mg/kg, ip after 4 hrs; assay type: functional, organism-based; parameters: dose 30 mg/kg; how it was run: as §1
Mus musculus [8] = assay: Anticonvulsant activity in albino CF1 mouse assessed as protection against maximal electroshock-induced seizures at 100 mg/kg, ip after 0.5 hrs; assay type: functional, organism-based; parameters: dose 100 mg/kg; how it was run: as §1
Mus musculus [9] = assay: Anticonvulsant activity in albino CF1 mouse assessed as protection against subcutaneous metrazol-induced seizures at 300 mg/kg, ip after 4 hrs; assay type: functional, organism-based; parameters: dose 300 mg/kg; how it was run: as §1
Mus musculus [10] = assay: Anticonvulsant activity in albino CF1 mouse assessed as protection against maximal electroshock-induced seizures at 30 mg/kg, ip after 0.5 hrs; assay type: functional, organism-based; parameters: dose 30 mg/kg; how it was run: as §1
Mus musculus [11] = assay: Anticonvulsant activity in albino CF1 mouse assessed as protection against maximal electroshock-induced seizures at 100 mg/kg, ip after 4 hrs; assay type: functional, organism-based; parameters: dose 100 mg/kg; how it was run: as §1
Mus musculus [12] = assay: Neurotoxicity in albino CF1 mouse assessed as minimal motor impairment at 30 mg/kg, ip after 0.5 hrs by rotarod test; assay type: toxicity, organism-based; parameters: dose 30 mg/kg, route intraperitoneal; settings: in vivo; how it was run: as §1
Mus musculus [13] = assay: Neurotoxicity in albino CF1 mouse assessed as minimal motor impairment at 300 mg/kg, ip after 4 hrs by rotarod test; assay type: toxicity, organism-based; parameters: dose 300 mg/kg, route intraperitoneal; settings: in vivo; how it was run: as §1
Mus musculus [14] = assay: Anticonvulsant activity in albino CF1 mouse assessed as protection against maximal electroshock-induced seizures at 300 mg/kg, ip after 4 hrs; assay type: functional, organism-based; parameters: dose 300 mg/kg; how it was run: as §1
Mus musculus [15] = assay: Anticonvulsant activity in albino CF1 mouse assessed as protection against subcutaneous metrazol-induced seizures at 100 mg/kg, ip after 0.5 hrs; assay type: functional, organism-based; parameters: dose 100 mg/kg; how it was run: as §1
Mus musculus [16] = assay: Anticonvulsant activity in albino CF1 mouse assessed as protection against maximal electroshock-induced seizures at 300 mg/kg, ip after 0.5 hrs; assay type: functional, organism-based; parameters: dose 300 mg/kg; how it was run: as §1
Rattus norvegicus [17] = assay: Anticonvulsant activity in Sprague-Dawley albino rat assessed as protection against maximal electroshock-induced seizures at 30 mg/kg, po after 30 mins; assay type: functional, organism-based; parameters: dose 30 mg/kg
How it was run: (§2)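 Rats dosed orally. Anti-MES protection was scored as animals protected over animals tested at each time after dosing. Neurotoxicity was scored as motor impairment or sedation, as animals affected over animals tested.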

Rattus norvegicus [18] = assay: Neurotoxicity in pilocarpine-induced status epilepticus Sprague-Dawley albino rat model assessed as minimal motor impairment at 100 mg/kg, ip after 0.5 hrs by rotarod test; assay type: toxicity, organism-based; parameters: dose 100 mg/kg, route intraperitoneal; settings: in vivo
Rattus norvegicus [19] = assay: Neurotoxicity in pilocarpine-induced status epilepticus Sprague-Dawley albino rat model assessed as minimal motor impairment at 300 mg/kg, ip after 0.25 hr by rotarod test; assay type: toxicity, organism-based; parameters: dose 300 mg/kg, route intraperitoneal; settings: in vivo
How it was run: (§3)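 Rat pilocarpine status epilepticus model: test carbamate given at 0 or 30 min after the first observed Racine stage 3 motor seizure, which marks SE onset. Neurotoxicity was scored within the same model.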

Rattus norvegicus [20] = assay: Neurotoxicity in pilocarpine-induced status epilepticus Sprague-Dawley albino rat model assessed as minimal motor impairment at 100 mg/kg, ip after 1 hr by rotarod test; assay type: toxicity, organism-based; parameters: dose 100 mg/kg, route intraperitoneal; settings: in vivo
Rattus norvegicus [21] = assay: Neurotoxicity in pilocarpine-induced status epilepticus Sprague-Dawley albino rat model assessed as minimal motor impairment at 300 mg/kg, ip after 0.5 hrs by rotarod test; assay type: toxicity, organism-based; parameters: dose 300 mg/kg, route intraperitoneal; settings: in vivo; how it was run: as §3
Rattus norvegicus [22] = assay: Anticonvulsant activity in Sprague-Dawley albino rat assessed as protection against maximal electroshock-induced seizures at 30 mg/kg, po after 1 hr; assay type: functional, organism-based; parameters: dose 30 mg/kg; how it was run: as §2
Rattus norvegicus [23] = assay: Neurotoxicity in pilocarpine-induced status epilepticus Sprague-Dawley albino rat model assessed as minimal motor impairment at 100 mg/kg, ip after 2 hrs by rotarod test; assay type: toxicity, organism-based; parameters: dose 100 mg/kg, route intraperitoneal; settings: in vivo
Rattus norvegicus [24] = assay: Neurotoxicity in pilocarpine-induced status epilepticus Sprague-Dawley albino rat model assessed as minimal motor impairment at 300 mg/kg, ip after 2 hrs by rotarod test; assay type: toxicity, organism-based; parameters: dose 300 mg/kg, route intraperitoneal; settings: in vivo; how it was run: as §3
Mus musculus [25] = assay: Neurotoxicity in albino CF1 mouse assessed as minimal motor impairment at 300 mg/kg, ip after 0.5 hrs by rotarod test; assay type: toxicity, organism-based; parameters: dose 300 mg/kg, route intraperitoneal; settings: in vivo; how it was run: as §1
Rattus norvegicus [26] = assay: Neurotoxicity in pilocarpine-induced status epilepticus Sprague-Dawley albino rat model assessed as minimal motor impairment at 100 mg/kg, ip after 0.25 hr by rotarod test; assay type: toxicity, organism-based; parameters: dose 100 mg/kg, route intraperitoneal; settings: in vivo
Rattus norvegicus [27] = assay: Neurotoxicity in Sprague-Dawley albino rat assessed as minimal motor impairment at 30 mg/kg, po by rotarod test; assay type: toxicity, organism-based; parameters: dose 30 mg/kg, route oral; settings: in vivo; how it was run: as §2
Rattus norvegicus [28] = assay: Neurotoxicity in pilocarpine-induced status epilepticus Sprague-Dawley albino rat model assessed as minimal motor impairment at 300 mg/kg, ip after 4 hrs by rotarod test; assay type: toxicity, organism-based; parameters: dose 300 mg/kg, route intraperitoneal; settings: in vivo; how it was run: as §3
Rattus norvegicus [29] = assay: Neurotoxicity in pilocarpine-induced status epilepticus Sprague-Dawley albino rat model assessed as minimal motor impairment at 100 mg/kg, ip after 4 hrs by rotarod test; assay type: toxicity, organism-based; parameters: dose 100 mg/kg, route intraperitoneal; settings: in vivo
Rattus norvegicus [30] = assay: Anticonvulsant activity in Sprague-Dawley albino rat assessed as protection against maximal electroshock-induced seizures at 30 mg/kg, po after 2 hrs; assay type: functional, organism-based; parameters: dose 30 mg/kg; how it was run: as §2
Rattus norvegicus [31] = assay: Anticonvulsant activity in Sprague-Dawley albino rat assessed as protection against maximal electroshock-induced seizures at 30 mg/kg, po after 4 hrs; assay type: functional, organism-based; parameters: dose 30 mg/kg; how it was run: as §2
Rattus norvegicus [32] = assay: Neurotoxicity in pilocarpine-induced status epilepticus Sprague-Dawley albino rat model assessed as minimal motor impairment at 300 mg/kg, ip after 1 hr by rotarod test; assay type: toxicity, organism-based; parameters: dose 300 mg/kg, route intraperitoneal; settings: in vivo; how it was run: as §3
Mus musculus [33] = assay: Neurotoxicity in albino CF1 mouse assessed as minimal motor impairment at 100 mg/kg, ip after 0.5 hrs by rotarod test; assay type: toxicity, organism-based; parameters: dose 100 mg/kg, route intraperitoneal; settings: in vivo; how it was run: as §1
Rattus norvegicus [34] = assay: Anticonvulsant activity in ip dosed Sprague-Dawley albino rat assessed as protection against pilocarpine-induced status epilepticus after 0.5 hrs; assay type: functional
How it was run: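 Pilocarpine status epilepticus model in rats. Number and severity of convulsive seizures were observed behaviourally.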

Rattus norvegicus [35] = assay: Anticonvulsant activity in Sprague-Dawley albino rat assessed as protection against maximal electroshock-induced seizures at 30 mg/kg, po after 15 mins; assay type: functional, organism-based; parameters: dose 30 mg/kg; how it was run: as §2

SMILES | Activity (Mus musculus [1]) | Activity (Mus musculus [2]) | Activity (Mus musculus [3]) | Activity (Mus musculus [4]) | Activity (Mus musculus [5]) | Activity (Mus musculus [6]) | Activity (Mus musculus [7]) | Activity (Mus musculus [8]) | Activity (Mus musculus [9]) | Activity (Mus musculus [10]) | Activity (Mus musculus [11]) | Activity (Mus musculus [12]) | Activity (Mus musculus [13]) | Activity (Mus musculus [14]) | Activity (Mus musculus [15]) | Activity (Mus musculus [16]) | Activity (Rattus norvegicus [19]) | Activity (Rattus norvegicus [20]) | Activity (Rattus norvegicus [21]) | Activity (Rattus norvegicus [23]) | also measured
CCCC(CCC)COC(=O)NC1CCCCC1 | Non-toxic | inactive | inactive | inactive | inactive | Non-toxic | inactive | inactive | inactive | inactive | inactive | Non-toxic | Non-toxic | inactive | inactive | inactive | – | – | – | – | –
CCCCC(CC)COC(N)=O (racemic) | Non-toxic | inactive | inactive | inactive | Active | Non-toxic | inactive | Active | inactive | inactive | inactive | Non-toxic | Non-toxic | Active | inactive | Active | Toxic | Non-toxic | Toxic | Non-toxic | Activity (Rattus norvegicus [17]): inactive; Activity (Rattus norvegicus [18]): Non-toxic; Activity (Rattus norvegicus [22]): inactive; Activity (Rattus norvegicus [24]): Toxic; Activity (Mus musculus [25]): Toxic; Activity (Rattus norvegicus [26]): Non-toxic; Activity (Rattus norvegicus [27]): Non-toxic; Activity (Rattus norvegicus [28]): Toxic; Activity (Rattus norvegicus [29]): Non-toxic; Activity (Rattus norvegicus [30]): inactive; Activity (Rattus norvegicus [31]): inactive; Activity (Rattus norvegicus [32]): Toxic; Activity (Mus musculus [33]): Non-toxic
CCCC(C(N)=O)C(C)CC (centres undefined) | – | – | – | – | – | – | – | – | – | – | – | – | – | – | – | – | – | – | – | – | ED50 (Rattus norvegicus [34]): 84 mg/kg
CCC(CC)COC(N)=O | Non-toxic | inactive | inactive | inactive | Active | Non-toxic | inactive | – | inactive | inactive | inactive | Non-toxic | Non-toxic | inactive | inactive | Active | Toxic | Non-toxic | Toxic | Non-toxic | Activity (Rattus norvegicus [17]): inactive; Activity (Rattus norvegicus [22]): inactive; Activity (Rattus norvegicus [24]): Non-toxic; Activity (Mus musculus [25]): Toxic; Activity (Rattus norvegicus [27]): Non-toxic; Activity (Rattus norvegicus [28]): Non-toxic; Activity (Rattus norvegicus [29]): Non-toxic; Activity (Rattus norvegicus [35]): inactive; Activity (Rattus norvegicus [30]): inactive; Activity (Rattus norvegicus [31]): inactive; Activity (Rattus norvegicus [32]): Non-toxic; Activity (Mus musculus [33]): Non-toxic
CC(C)(C)CCOC(N)=O | – | inactive | – | – | – | – | inactive | Active | – | Active | – | Toxic | – | – | – | – | Toxic | Non-toxic | Toxic | Non-toxic | Activity (Rattus norvegicus [18]): Non-toxic; Activity (Rattus norvegicus [24]): Non-toxic; Activity (Mus musculus [25]): Toxic; Activity (Rattus norvegicus [26]): Non-toxic; Activity (Rattus norvegicus [28]): Non-toxic; Activity (Rattus norvegicus [29]): Non-toxic; Activity (Rattus norvegicus [32]): Non-toxic; Activity (Mus musculus [33]): Toxic
NC(=O)N1c2ccccc2C=Cc2ccccc21 [CARBAMAZEPINE] | – | – | – | – | – | – | – | – | – | – | – | – | – | – | – | – | – | – | – | – | ED50 (Rattus norvegicus [34]): 50 mg/kg
